Fh CTSL1 inh – cathepsin L1 inhibition, PFM18AAP counter-screen; 300,000 compounds, 0.49% hits; recombinant F. hepatica cathepsin L1, Z-Leu-Arg-MCA fluorescence; AID 1906; inhibition, % at 5.96 µM;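 active = inhibition above the mean of all tested compounds plus 3 SD, set per screening campaign, cut at about 17% in these data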;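 note: 0% = plate median of test compound wells and 100% = 1 µM Z-Phe-Ala-diazomethylketone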
TDP2 absorb – TDP2 (human) inhibition, absorbance primary screen | recombinant TDP2, T5PNP hydrolysis, p-nitrophenol absorbance 415 nm | inhibition, % at 12.8 µM | 370,000 compounds, 0.34% hits | AID 720702;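 active = inhibition above the mean of all tested compounds plus 3 SD, set per campaign, cut at about 25% in these data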;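 note: 0% = DMSO with enzyme and 100% = buffer with substrate but no TDP2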
Target sequence (O95551 whole entry, looked up): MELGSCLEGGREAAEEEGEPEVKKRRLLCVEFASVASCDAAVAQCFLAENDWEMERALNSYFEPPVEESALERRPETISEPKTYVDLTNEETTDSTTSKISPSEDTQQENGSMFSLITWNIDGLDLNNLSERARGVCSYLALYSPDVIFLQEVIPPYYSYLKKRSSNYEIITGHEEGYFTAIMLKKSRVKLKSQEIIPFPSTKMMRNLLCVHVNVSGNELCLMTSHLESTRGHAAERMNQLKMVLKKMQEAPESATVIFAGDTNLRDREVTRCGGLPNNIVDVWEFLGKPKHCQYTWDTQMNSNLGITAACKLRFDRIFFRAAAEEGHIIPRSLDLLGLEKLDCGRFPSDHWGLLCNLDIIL
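Assay system: Recombinant human TDP2 | Quantity: 120 nM TDP2 per well | Incubation: 2 h at 37 °C | Signal: Epi absorbance | Evaluation: Percent inhibition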
GSTO1 counter – blocks human GSTO1 in RBBP9 counter-screen. inhibition, % at 5.96 µM. recombinant GSTO1, activity-based probe fluorescence polarization. AID 1974. P78417. 300,000 compounds, 1.1% hits;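 active = inhibition above the campaign mean inhibition plus 3 SD, cut at about 35% in these data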;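 note: 0% = GSTO1-1 with DMSO and 100% = wells lacking GSTO1-1 enzyme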
Target sequence (P78417 whole entry, looked up): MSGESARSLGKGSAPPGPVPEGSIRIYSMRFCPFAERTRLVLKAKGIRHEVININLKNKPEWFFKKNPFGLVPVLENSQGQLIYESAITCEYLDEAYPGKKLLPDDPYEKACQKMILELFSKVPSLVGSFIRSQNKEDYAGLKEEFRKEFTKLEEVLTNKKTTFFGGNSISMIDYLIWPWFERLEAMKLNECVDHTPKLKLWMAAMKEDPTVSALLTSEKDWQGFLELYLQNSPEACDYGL
Apaf1 inhib – human Apaf-1 inhibition. O14727. reconstituted apoptosome caspase-3 activity, DEVD-Rh110 fluorescence. AID 489030. inhibition, % at 20 µM. 330,000 compounds, 0.71% hits; active = inhibition of at least 40% at 20 µM;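 note: plate controls were DMSO wells for no effect and DEVD-CHO caspase inhibitor wells for full effect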
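detection = Rh110 fluorescence intensity | test system = biochemical Apaf-1 apoptosome reconstitution | also added = cytochrome c and DEVD-Rh110 substrate | schedule = 30 min plus 50 min, RT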
PAD4 FP inh – blocks human protein arginine deiminase 4. inhibition, % at 6.36 µM. 330,000 compounds, 0.41% hits. recombinant PAD4, RCA probe fluorescence polarization;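 active = percent inhibition above a cutoff equal to the mean of all tested compounds plus 3 SD, cut at about 15% in these data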;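 note: 0% = PAD4 with RCA probe and DMSO and 100% = probe without PAD4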
PAD4 confirm – PAD4 (human) inhibition, confirmed. shares compounds with PAD4 FP inh. recombinant PAD4, RCA probe fluorescence polarization. inhibition, % at 6.36 µM. 1,200 compounds, 28% hits;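 active = mean inhibition across replicates above the hit cutoff set by the earlier primary screen, cut at about 15% in these data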;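 note: inhibitors block active-site labeling by the probe so polarization falls; 0% = PAD4 with probe and DMSO and 100% = probe without PAD4 enzyme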
* = called active by the depositor; . = not tested or not shown. An excerpt weighted towards active compounds, which were near 1.8% of everything screened.

SMILES | Fh CTSL1 inh | TDP2 absorb | GSTO1 counter | Apaf1 inhib | PAD4 FP inh | PAD4 confirm
Cc1onc(C(=O)N2CCN(C(c3ccccc3)c3ccccc3)CC2)c1Br | . | 1 | . | . | . | .
CCCS(=O)(=O)c1cn2cccc(N)c2c1S(=O)(=O)CCC | 15 | 17 | 15 | 11 | 18* | 7
COc1ccc(CCNC(=O)COc2nsnc2N2CCOCC2)cc1OC | -2 | -6 | -10 | -3 | 44* | -3
COc1ccccc1C(=O)Nc1nc(-c2ccc(S(=O)(=O)N3CCOCC3)cc2)cs1 | 0 | -1 | -32 | 17 | 40* | 41*
COC(=O)[C@H](C)N(CCc1cn(Cc2ccccc2)nn1)S(=O)(=O)c1ccccc1Br | . | -2 | . | . | . | .
CN(C)c1ccc(C(=O)NCCc2ccccc2-c2ccccc2CCC(=O)NCc2ccccc2)cc1 | . | -7 | . | . | . | .
COc1ccc2c(C)cc3n[nH]c(=S)n3c2c1 | 0 | 19 | 3 | -2 | 22* | 16*
O=C1C(Br)=Cc2cccc3cccc1c23 | -1 | 4 | 6 | . | 91* | 62*
COc1ccc(C(=O)NNC(=S)NC(=O)c2cc(-c3ccccc3)nc3ccccc23)cc1 | 3 | 8 | -62 | 21 | 15* | 6
CCCc1cc(=O)[nH]c(SCC(=O)N(C)Cc2ccccc2)n1 | 2 | -5 | 2 | 6 | -3 | .
C[C@H]1[C@@H](N(C)Cc2cccs2)CC[C@@]23CCCN2C(=O)CCC[C@@H]13 | . | 11 | . | . | . | .
CC(=O)CC[C@H]1CC[C@]2(CCCN(C(=O)C3CCCCC3)C2)O1 | . | -3 | . | . | . | .
COCCCNc1nc2ccccc2nc1NS(=O)(=O)c1cccs1 | 2 | 5 | -4 | 3 | 16* | -11
COc1ccc2ccccc2c1/C=N/Nc1cccc(C(=O)O)c1 | 1 | -1 | 15 | 3 | 21* | 2
c1cc2c(cc1C1=NNC(=NC3CC3)SC1)OCCO2 | -2 | 12 | 13 | -10 | 41* | 7
CC(=O)Nc1ccc(NC(=O)C(C)Oc2ccc(Cl)cc2Cl)cc1 (stereo not given) | 2 | 5 | 2 | -9 | -4 | .
CCn1c(CSc2nc3ccccc3[nH]2)nc2cc(C(=O)O)ccc21 | -1 | -1 | 12 | -3 | 32* | 34*
Cc1ccc(C(=O)NCC(=O)OCC(=O)NC2CCS(=O)(=O)C2)cc1C (stereo not given) | -12 | -1 | 0 | 0 | 35* | 4
CCN(c1ccccc1)S(=O)(=O)c1ccc(C(=O)NNC(=O)c2ccccc2F)cc1 | . | 8 | . | 14 | 16* | 2
O=C(CCc1ccccc1)N[C@H]1[C@H](OCc2ccccc2)CCC[C@@]12C(=O)N(Cc1ccccc1)c1ccc(-c3ccccn3)cc12 | . | -4 | . | . | . | .
Cc1ccc(COC(=O)c2nn(C)c(=O)c3ccccc23)cc1 | -1 | 6 | 10 | 9 | 25* | 2
Cc1cc[n+](-c2[nH]c(=O)sc2/C=N/NC([S-])=Nc2ccccc2)cc1C | 8 | -1 | 25 | 4 | 1 | .
COc1ccc(C2C(C#N)=C(N)OC3=C2C(=O)CC(C)(C)C3)cc1Cn1nc(C)c([N+](=O)[O-])c1C (stereo not given) | 1 | 3 | 1 | 15 | -3 | .
Cc1ccc(CC2CC(=O)N(CCc3ccccc3)C2=O)cc1 (stereo not given) | 0 | 4 | 2 | 0 | -1 | .
C=CCN1C(=O)[C@H](CC(=O)NCCc2ccccc2OC)[C@@]2(C(=O)OCC)CCCC=C12 | . | -2 | . | . | . | .
SMILES | Fh CTSL1 inh | TDP2 absorb | GSTO1 counter | Apaf1 inhib | PAD4 FP inh | PAD4 confirm
CCOc1ccc2[nH]c(SCC(=O)OC)c([N+](=O)[O-])c2c1 | 3 | -4 | 8 | -6 | 35* | 38*
CC(C)C(C(=O)NC1CCCC1)N(CC1CCCO1)C(=O)CNS(=O)(=O)c1ccccc1 (stereo not given) | -2 | -1 | -5 | -2 | 26* | -3
Cc1ccc2c(c1)sc(-c1ccc(N(C)C)cc1)[n+]2C | 9 | 2 | 3 | 6 | 19* | -2
Brc1ccc(-c2nc(-c3ccncc3)no2)o1 | -3 | 3 | 7 | 9 | 15* | 4
COc1ccc(OC)c(C2NC(=O)c3sc(=S)n(-c4ccccc4)c3N2)c1 (stereo not given) | 1 | 13 | 5 | -8 | 22* | 35*
COc1ccc(OC)c(S(=O)(=O)N(C(C)=O)c2ccc3oc(=O)sc3c2)c1 | -2 | 0 | 23 | -1 | 25* | 15*
COCCOC(=O)c1c(C)n(C)c2ccc(OC(=O)c3c(OC)cccc3OC)cc12 | -1 | -3 | -6 | 18 | 29* | 23*
Cc1ccccc1C(=O)N[C@H](C(=O)N1CCC[C@H]1C(=O)NC1CCCC1)C1CCCCC1 | . | -3 | . | . | . | .
CC[C@H](CCC(=O)N(c1ccccc1)c1ccccc1)C1CC1 | . | 5 | . | . | . | .
O=S1(=O)c2ccc(N3CCN(Cc4ccccc4F)CC3)cc2Oc2ccccc2CN1Cc1cn(Cc2cccc(C(F)(F)F)c2)nn1 | . | 3 | . | . | . | .
FC(F)Oc1ccc(-c2csc(NNC3=NCCCCC3)n2)cc1 | -1 | 0 | 15 | 17 | 19* | 4
C#CCOCCOCCOCCNc1nc(N2CCN(C(=O)C(Cc3cc4ccccc4[nH]3)n3cc(C(N)Cc4ccc(O)cc4)nn3)CC2)nc(N2CCN(C(=O)C(CCC(=O)O)n3cc(C(N)C(C)CC)nn3)CC2)n1 (stereo not given) | -1 | -2 | 1 | 11 | -6 | .
Cc1ccc2c(c1)N(CC(=O)N1CCCCC1C)C(=O)CO2 (stereo not given) | 0 | -14 | 0 | -5 | -4 | .
Cc1ncc(N=Nc2ccc(F)cc2)c(-c2ccc(Cl)cc2)n1 | -1 | 11 | 5 | -3 | 18* | 1
Oc1ccc2ccccc2c1C=NCc1ccccc1 | 3 | -4 | 34 | 13 | 19* | -2
Cc1cc(C)c2nc(NC(=O)c3ccc4c(=O)n5c(nc4c3)CCCCC5)sc2c1 | 2 | 11 | 1 | 12 | 36* | 28*
N#CC1CCN(c2nc(-c3ccc(Br)cc3)cs2)CC1 | . | -1 | . | . | . | .
Cc1cc(=O)oc2cc(NC(=O)c3cccc(S(C)(=O)=O)c3)ccc12 | 0 | -15 | 1 | -16 | 19* | 20*
C=Cc1ccc(C(=O)N2CCC(n3nnc4ncccc43)CC2)cc1 | . | 1 | . | . | . | .
Oc1cc(NCc2ccc(F)cc2)cc2cccnc12 | . | 4 | . | 13 | -16 | .
COc1ccc(C(=O)CSc2nnc(-c3ccc(C)cc3)o2)cc1 | -4 | 4 | 13 | 8 | 2 | .
CC(=O)N(c1ccc2oc(=O)sc2c1)S(=O)(=O)c1ccccc1 | 3 | 1 | 28 | -12 | 18* | 14
